Measurements reported in ChEMBL document CHEMBL4017514, “Discovery of Novel Macrocyclic Hedgehog Pathway Inhibitors Acting by Suppressing the Gli-Mediated Transcription” (J Med Chem, 2017).
The source made the active and inactive calls. No cut-off for these calls is given here.

Assays:
Homo sapiens = species on record: Homo sapiens; experiment: Inhibition of TNFalpha-induced NFkappaB activation in HEK293 cells at 1 uM after 24 hrs by dual luciferase reporter gene assay; type: cell-based
In short: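 HEK293 cells carrying NF-κB firefly reporter plus Renilla, stimulated with TNF-α and treated for 24 h. Cells lysed for dual luciferase assay, firefly signal normalized to Renilla. Data given as mean ± SD.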

Mus musculus [1] = species on record: Mus musculus; experiment: Inhibition of hedgehog signaling pathway in mouse Light2 cells harboring Smo D473H mutant after 36 hrs by Gli luciferase activity; type: cell-based
In short: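 Light II cells (NIH-3T3 stably carrying Gli-responsive firefly luciferase and Renilla vector) transfected with wild-type, D473H or W535L Smo plasmid. Exposed to compound for 36 h, then dual luciferase assay with firefly/Renilla normalization. IC50 derived and given as mean ± SD.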

Mus musculus [2] = species on record: Mus musculus; experiment: Inhibition of hedgehog signaling pathway in mouse Ptch+/- p53-/- medulloblastoma cells assessed as reduction in GLI1 mRNA expression at 3 uM by RT-qPCR analysis
In short: (§1)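 ptch+/−;p53−/− medulloblastoma cells kept in Neurobasal A/B-27 medium with EGF and bFGF, then treated. Gli1 and ptch1 mRNA measured by RT-qPCR. Data given as mean ± SD.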

Mus musculus [3] = species on record: Mus musculus; experiment: Inhibition of hedgehog signaling pathway in mouse Ptch+/- p53-/- medulloblastoma cells assessed as reduction in ptch1 mRNA expression at 3 uM by RT-qPCR analysis; in short: as §1
Mus musculus [4] = experiment: Downregulation of ptch1 mRNA expression level in athymic nude mouse implanted with mouse Ptch+/- p53-/- medulloblastoma cells at 25 to 50 mg/kg, ip bid for 15 consecutive days measured after 4 hrs of last dosage by RT-qPCR analysis; type: functional, organism-based
In short: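 Same allograft model (n = 5), dosed ip twice daily for 15 days in 0.5% methylcellulose/0.2% Tween-80 suspension. Tumors harvested 4 h after the last dose. Gli1 and ptch1 mRNA quantified by RT-qPCR. Data given as mean ± SD.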

[5] = molecular target: Bromodomain-containing protein 4 (Homo sapiens) (UniProt O60885); experiment: Inhibition of BRD4 (unknown origin) at 10 uM
Mus musculus [6] = species on record: Mus musculus; experiment: Inhibition of hedgehog signaling pathway in mouse NIH/3T3 cells harboring sufu shRNA assessed as downregulation of Gli1 mRNA expression at 300 nM by RT-qPCR analysis; type: cell-based
Mus musculus [7] = species on record: Mus musculus; experiment: Inhibition of hedgehog signaling pathway in mouse Shh Light2 cells harboring Gli1 plasmid assessed as reduction in Gli1-mediated transcriptional activity by luciferase reporter gene assay; type: cell-based
Mus musculus [8] = species on record: Mus musculus; experiment: Inhibition of hedgehog signaling pathway in mouse C3H10T1/2 cells assessed as downregulation of Shh-induced ptch1 mRNA expression levels at 300 nM after 36 hrs by RT-qPCR analysis; type: cell-based
In short: (§2)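 NIH-3T3 or C3H10T1/2 cells treated as indicated for 36 h, then collected for RT-qPCR of Gli1 and ptch1 mRNA. Data given as mean ± SD.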

Mus musculus [9] = species on record: Mus musculus; experiment: Inhibition of hedgehog signaling pathway in mouse NIH/3T3 cells assessed as downregulation of Shh-induced Gli1 mRNA expression levels at 300 nM after 36 hrs by RT-qPCR analysis; type: cell-based; in short: as §2
Mus musculus [10] = species on record: Mus musculus; experiment: Inhibition of hedgehog signaling pathway in mouse NIH/3T3 cells harboring sufu shRNA assessed as downregulation of ptch1 mRNA expression at 300 nM by RT-qPCR analysis; type: cell-based
Mus musculus [11] = species on record: Mus musculus; experiment: Inhibition of hedgehog signaling pathway in mouse NIH/3T3 cells assessed as reduction in edogenous expression of Gli1 protein by immunoblot analysis; type: cell-based
In short: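 NIH-3T3 cells cultured in 10% FBS were exposed to compound at various concentrations for 24 h. Endogenous Gli1 and Gli2 detected by Western blot.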

- inhibition (Mus musculus [2]): Active
- inhibition (Mus musculus [3]): Active
- inhibition [5]: inactive
Compound: COc1ccc(CN2C[C@@H]3CN(S(=O)(=O)c4ccc(Cl)cc4)CC[C@@H]3Oc3c(NC(=O)C4CC4)cccc3C2=O)cc1 (racemic)
- inhibition (Homo sapiens): inactive
- inhibition (Mus musculus [1]): Dose-dependent effect
- Activity (Mus musculus [4]): Active
- inhibition (Mus musculus [6]): Active
- inhibition (Mus musculus [7]): Dose-dependent effect
- inhibition (Mus musculus [8]): Active
- inhibition (Mus musculus [9]): Active
- inhibition (Mus musculus [10]): Active
- inhibition (Mus musculus [11]): Dose-dependent effect
